The test system of assay [1] is PC-12. The assay is described as follows: Inhibition of staurosporine-induced apoptosis in PC12 cells. It is filed as functional, cell-based. The settings on record: Rattus norvegicus.
The species named for a further assay is Rattus norvegicus. The assay is described as follows: Selectivity ratio of IC50 for rat BuChE to rat IC50 for AchE. In short, it runs like this: (§1)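 Modified Ellman colorimetric cholinesterase assay. The AChE source was rat cortex homogenate and the BuChE source was rat serum. Inhibition was measured against each enzyme, and selectivity was taken as the BuChE IC50 over the AChE IC50.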

The species entered for another assay is Mus musculus. In words: Neuroprotection against scopolamine-induced spartial performance deficits in mouse by water maze test. Format: functional, organism-based.
For assay [2], the system named is PC-12. In words: Inhibition of amyloid beta peptide-induced redox disequilibrium assessed as decrease in MDA level in PC12 cells. Format: functional, cell-based. The note with it: Rattus norvegicus.
The test system of assay [3] is PC-12. The assay is described as follows: Reduction of amyloid beta peptide-induced cytotoxicity in PC12 cells. It is filed as functional, cell-based. The note with it: Rattus norvegicus.
Assay [4] has as its system PC-12. The assay is described as follows: Inhibition of amyloid beta peptide-induced redox disequilibrium assessed as decrease in SOD activity in PC12 cells. It is filed as functional, cell-based. The settings on record: Rattus norvegicus.
For a further assay, the target named is Butyrylcholinesterase (Rattus norvegicus, UniProt Q9JKC1). The assay is described as follows: Inhibition of BuChE in rat serum. Format: cell-free. In short, it runs like this:
as §1

In assay [5] the test system is PC-12. In words: Inhibition of amyloid beta peptide-induced redox disequilibrium assessed as increase in GSHPx activity in PC12 cells. The settings on record: Rattus norvegicus. Format: functional, cell-based.
The target of the next assay is T1, Acetylcholinesterase (Rattus norvegicus, UniProt P37136).
T1 sequence (P37136 whole entry): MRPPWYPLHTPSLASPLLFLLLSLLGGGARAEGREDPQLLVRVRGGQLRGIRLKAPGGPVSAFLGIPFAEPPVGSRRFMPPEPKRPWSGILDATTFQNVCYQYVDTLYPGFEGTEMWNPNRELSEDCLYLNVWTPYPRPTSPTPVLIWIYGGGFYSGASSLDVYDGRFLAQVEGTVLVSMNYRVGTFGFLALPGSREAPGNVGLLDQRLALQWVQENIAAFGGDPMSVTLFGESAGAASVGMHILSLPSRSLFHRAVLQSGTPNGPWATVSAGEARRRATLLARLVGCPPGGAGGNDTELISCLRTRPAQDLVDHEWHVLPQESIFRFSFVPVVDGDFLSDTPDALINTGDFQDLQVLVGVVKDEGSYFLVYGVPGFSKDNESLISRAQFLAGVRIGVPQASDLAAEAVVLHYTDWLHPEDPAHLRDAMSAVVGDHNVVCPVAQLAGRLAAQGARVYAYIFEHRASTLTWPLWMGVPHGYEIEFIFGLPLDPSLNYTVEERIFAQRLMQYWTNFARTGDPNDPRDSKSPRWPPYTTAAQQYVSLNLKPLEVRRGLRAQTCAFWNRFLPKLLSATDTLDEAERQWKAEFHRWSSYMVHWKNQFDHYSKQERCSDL
In words: Inhibition of AChE in rat cortex […].

The source made the active and inactive calls. No cut-off for these calls is given here.

For orientation: IC50 means the concentration that inhibits the measured activity by half.

Sequence of Butyrylcholinesterase (Q9JKC1 whole entry): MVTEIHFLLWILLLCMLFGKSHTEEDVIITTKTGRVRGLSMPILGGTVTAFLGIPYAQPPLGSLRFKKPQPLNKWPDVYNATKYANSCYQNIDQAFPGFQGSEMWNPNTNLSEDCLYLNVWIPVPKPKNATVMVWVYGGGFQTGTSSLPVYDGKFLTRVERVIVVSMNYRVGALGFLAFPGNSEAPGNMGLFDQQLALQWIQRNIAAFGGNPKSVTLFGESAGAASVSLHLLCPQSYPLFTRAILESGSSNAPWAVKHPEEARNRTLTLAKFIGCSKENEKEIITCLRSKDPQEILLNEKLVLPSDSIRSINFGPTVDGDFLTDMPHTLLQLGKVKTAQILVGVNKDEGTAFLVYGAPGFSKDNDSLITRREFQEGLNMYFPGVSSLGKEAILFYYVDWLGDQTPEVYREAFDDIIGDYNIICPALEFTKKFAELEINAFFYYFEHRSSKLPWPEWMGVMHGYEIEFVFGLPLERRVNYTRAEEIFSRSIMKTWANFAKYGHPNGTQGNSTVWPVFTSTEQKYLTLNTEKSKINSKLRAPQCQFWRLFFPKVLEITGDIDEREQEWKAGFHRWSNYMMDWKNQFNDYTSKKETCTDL

On to `CC1=C[C@H]2Cc3[nH]c(=O)ccc3[C@@]3(C1)[C@@H]2CCCN3C(=O)CCN(C)CCCCCCCCCCN(C)CCC(=O)N1CCC[C@@H]2[C@H]3C=C(C)C[C@]21c1ccc(=O)[nH]c1C3`, for which the outcome with PC-12 [1], in the assay listed under Mus musculus, in the assay on PC-12 [2], in the assay with PC-12 [3], with PC-12 [4] and in the assay on PC-12 [5] was Active. Also, the Ratio IC50 in the assay listed under Rattus norvegicus is 5510. For the same compound, the IC50 amounted to 65 µM against Butyrylcholinesterase and 0.0118 µM on Acetylcholinesterase.

The record behind these values is ChEMBL document CHEMBL1146308 (Bioorg Med Chem, 2007).
